Columns and labels:
Type in all cases: functional
A-431 [1] = assay: Growth inhibition of human A431 cells after 72 hrs y MTT assay; settings: A-431, 72 h
How it was run: (§1)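 Cells kept in DMEM with 10% FBS, 10 mM sodium bicarbonate, penicillin, streptomycin and 4 mM glutamine at 37 °C under 5% CO2. Log-phase cells were plated in duplicate at 2500–4000 cells/well. After 24 h, compound in medium was added; analogue stocks were 40 mM in DMSO. Growth was read after 72 h by MTT absorbance at 540 nm in dose-response testing.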

DU-145 [2] = assay: Growth inhibition of human DU145 cells after 72 hrs y MTT assay; settings: DU-145, 72 h; how it was run: as §1
MCF7 [3] = assay: Growth inhibition of human MCF7 cells after 72 hrs y MTT assay; settings: MCF7, 72 h; how it was run: as §1
NCI-H460 [4] = assay: Growth inhibition of human H460 cells after 72 hrs y MTT assay; settings: NCI-H460, 72 h; how it was run: as §1
HT-29 [5] = assay: Growth inhibition of human HT-29 cells after 72 hrs y MTT assay; settings: HT-29, 72 h; how it was run: as §1
[6] = Growth inhibition of human BE(2)-C cells after 72 hrs y MTT assay; how it was run: as §1
SW480 [7] = assay: Growth inhibition of human SW480 cells after 72 hrs y MTT assay; settings: SW480, 72 h; how it was run: as §1
A2780 [8] = assay: Growth inhibition of human A2780 cells after 72 hrs y MTT assay; settings: A2780, 72 h; how it was run: as §1
[9] = Growth inhibition of human SJ-G2 cells after 72 hrs y MTT assay; settings: SJ-G2, 72 h; how it was run: as §1
MCF7 [10] = assay: Growth inhibition of human MCF7 cells at 100 uM after 72 hrs y MTT assay
How it was run: (§2)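 Log-phase cells in supplemented DMEM (10% FBS, 4 mM glutamine, antibiotics; 37 °C, 5% CO2) were plated in duplicate at 2500–4000 cells/well. Compound was added 24 h later at a fixed 100 µM, from 40 mM DMSO stocks. After 72 h, MTT absorbance was read at 540 nm and expressed as percent growth inhibition; 100% means total inhibition.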

A2780 [11] = assay: Growth inhibition of human A2780 cells at 100 uM after 72 hrs y MTT assay; how it was run: as §2
SW480 [12] = assay: Growth inhibition of human SW480 cells at 100 uM after 72 hrs y MTT assay; how it was run: as §2
A-431 [13] = assay: Growth inhibition of human A431 cells at 100 uM after 72 hrs y MTT assay; how it was run: as §2
DU-145 [14] = assay: Growth inhibition of human DU145 cells at 100 uM after 72 hrs y MTT assay; how it was run: as §2
[15] = Growth inhibition of human SJ-G2 cells at 100 uM after 72 hrs y MTT assay; how it was run: as §2
NCI-H460 [16] = assay: Growth inhibition of human H460 cells at 100 uM after 72 hrs y MTT assay; how it was run: as §2
HT-29 [17] = assay: Growth inhibition of human HT-29 cells at 100 uM after 72 hrs y MTT assay; how it was run: as §2
[18] = Growth inhibition of human BE(2)-C cells at 100 uM after 72 hrs y MTT assay; settings: Homo sapiens, BE(2)-C, 72 h; read-out: GI; how it was run: as §2

Compound | GI50 (A-431 [1]) | GI50 (DU-145 [2]) | GI50 (MCF7 [3]) | GI50 (NCI-H460 [4]) | GI50 (HT-29 [5]) | GI50 [6] | GI50 (SW480 [7]) | GI50 (A2780 [8]) | GI50 [9] | further results
C=CCO[C@H]1OC(=O)[C@H]2[C@@H]1[C@@H]1CC[C@H]2O1 | > 100 µM | > 100 µM | > 100 µM | > 100 µM |  |  |  |  |  | 
CCCCOC1OC(=O)[C@H]2[C@@H]1[C@@H]1CC[C@H]2O1 (single isomer, unassigned) | > 100 µM | > 100 µM | > 100 µM | > 100 µM | 50 µM | 93 µM | > 100 µM | > 100 µM | 32 µM | 
CC(C)O[C@H]1OC(=O)[C@H]2[C@@H]1[C@@H]1CC[C@H]2O1 | > 100 µM | > 100 µM | > 100 µM | > 100 µM | 19 µM | 44 µM | 94 µM | > 100 µM | 21 µM | 
CCOP(=O)(OCC)OCCCO[C@H]1OC(=O)[C@H]2[C@@H]1[C@@H]1CC[C@H]2O1 | 87 µM | 84 µM | 20 µM | > 100 µM | 17 µM | 9 µM | 9 µM | 22 µM | 43 µM | 
O=C1O[C@H](OCCCOP(=O)(OCC(Cl)(Cl)Cl)OCC(Cl)(Cl)Cl)[C@@H]2[C@H]1[C@H]1CC[C@@H]2O1 | > 100 µM | > 100 µM | 89 µM | > 100 µM | 37 µM | > 100 µM | > 100 µM | 81 µM | 41 µM | 
CCCCCCCCO[C@H]1OC(=O)[C@H]2[C@@H]1[C@@H]1CC[C@H]2O1 | 72 µM | 86 µM | 36 µM | > 100 µM | 40 µM | 51 µM | 49 µM | 28 µM | 45 µM | 
C#CCCCCO[C@H]1OC(=O)[C@H]2[C@@H]1[C@@H]1CC[C@H]2O1 | > 100 µM | > 100 µM | > 100 µM | > 100 µM | 51 µM | > 100 µM | > 100 µM | > 100 µM | 55 µM | 
C=CCO[C@@H]1OC(=O)[C@H]2[C@@H]1[C@@H]1CC[C@H]2O1 | > 100 µM | > 100 µM | > 100 µM | > 100 µM |  | > 100 µM | > 100 µM | > 100 µM |  | 
C/C=C/CO[C@H]1OC(=O)[C@H]2[C@@H]1[C@@H]1CC[C@H]2O1 | > 100 µM | > 100 µM | 77 µM | > 100 µM | 42 µM | 84 µM | 93 µM | 57 µM | 55 µM | 
CC(C)(C)O[C@H]1OC(=O)[C@H]2[C@@H]1[C@@H]1CC[C@H]2O1 | > 100 µM | > 100 µM | > 100 µM | > 100 µM | 52 µM | > 100 µM | > 100 µM | > 100 µM | 48 µM | 
O=C1O[C@H](OCC2CO2)[C@@H]2[C@H]1[C@H]1CC[C@@H]2O1 (stereo in doubt; 19) |  |  |  |  |  |  |  |  |  | growth inhibition (GI) (MCF7 [10]): 37%; growth inhibition (GI) (A2780 [11]): 46%; growth inhibition (GI) (SW480 [12]): 32%; inhibition of growth at 100 µM (A-431 [13]; Homo sapiens, A-431, 72 h, read-out: GI): 35%; inhibition of growth at 100 µM (DU-145 [14]; Homo sapiens, DU-145, 72 h, read-out: GI): 33%; growth inhibition (GI) [15]: 75%; inhibition of growth at 100 µM (NCI-H460 [16]; Homo sapiens, NCI-H460, 72 h, read-out: GI): 11%; growth inhibition (GI) (HT-29 [17]): 69%
CC1OC1CO[C@H]1OC(=O)[C@H]2[C@@H]1[C@@H]1CC[C@H]2O1 (stereo in doubt; 24) |  |  |  |  |  |  |  |  |  | inhibition of growth at 100 µM (MCF7 [10]; Homo sapiens, MCF7, 72 h, read-out: GI): 46%; growth inhibition (GI) (A2780 [11]): 58%; inhibition of growth at 100 µM [18]: 53%; inhibition of growth at 100 µM (SW480 [12]; Homo sapiens, SW480, 72 h, read-out: GI): 37%; growth inhibition (GI) (A-431 [13]): 17%; growth inhibition (GI) (DU-145 [14]): 20%; inhibition of growth at 100 µM ([15]; Homo sapiens, SJ-G2, 72 h, read-out: GI): 79%; growth inhibition (GI) (NCI-H460 [16]): 9%; inhibition of growth at 100 µM (HT-29 [17]; Homo sapiens, HT-29, 72 h, read-out: GI): 68%

— ChEMBL document CHEMBL2040765, “Synthesis and anticancer activity of a series of norcantharidin analogues” (2012)
